ChEMBL document CHEMBL1130160 (J Med Chem, 1997)

Tests used:
Rattus norvegicus [1] = assay: Percent decrease in serum cholesterol relative to OVX control at 1.0 mg/kg in rats; type: functional
In short: (§1)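 OVX Sprague–Dawley rats (75 days old), 5–6 per group, dosed once daily by oral gavage for 4 consecutive days, starting 14 days after ovariectomy. Vehicle was 20% β-hydroxycyclodextrin at 1 mL/kg, or 1.5% carboxymethylcellulose in some cases. Rats were fasted after the last dose and bled by cardiac puncture next morning.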

Rattus norvegicus [2] = assay: Percent decrease in serum cholesterol relative to OVX control at 0.1 mg/kg in rats; type: functional; in short: as §1
Rattus norvegicus [3] = assay: Dose required to reduce serum cholesterol by 50% relative to OVX controls was determined (in vivo); type: functional; in short: as §1
Estrogen receptor = Estrogen receptor (Homo sapiens, UniProt Q92731+P03372); settings: mcf7
Rattus norvegicus [4] = assay: Minimum effective dose at which significant increase in uterine eosinophil peroxidase (EPO) activity in rat was determined (in vivo); type: functional; settings: read-out: MED
Rattus norvegicus [5] = assay: Minimum effective dose at which significant increase in uterine weight/body weight in rat was determined (in vivo); type: functional; settings: read-out: MED
In short: (§2)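 In 75-day OVX Sprague–Dawley rats dosed orally for 4 days, beginning 2 weeks post-ovariectomy with 5–6 rats per group, whole uteri were weighed the morning after fasting. MED is the lowest dose giving a significant (p≤0.05) rise in uterine weight/body weight, expressed as % increase over OVX controls ±SE.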

Rattus norvegicus [6] = assay: Percent decrease in serum cholesterol relative to OVX control at 10 mg/kg in rat was determined (in vivo); type: functional; in short: as §1
Rattus norvegicus [7] = assay: Percent protection of bone mineral density in the distal femur of OVX rat at a dose of 1 mg/kg/day; type: functional
In short: (§3)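 OVX Sprague–Dawley rats (6-month old, or 75-day old in one case) were dosed orally each day for 35 days, starting 4 days after ovariectomy. Digitized X-rays of the right distal femoral metaphysis gave BMD. % protection = (test − OVX)/(sham − OVX) × 100, reported ±SE.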

Rattus norvegicus [8] = assay: Percent protection of bone mineral density in the distal femur of OVX rat at a dose of 0.1 mg/kg/day; type: functional; in short: as §3
Rattus norvegicus [9] = assay: Percent protection of bone mineral density in the distal femur of OVX rat at a dose of 10 mg/kg/day; type: functional; in short: as §3
Rattus norvegicus [10] = assay: Minimum effective dose at which significant increase in uterine weight/body weight in rat was determined (in vivo); expressed as % increase relative to ovariectomized (OVX) controls; type: functional; in short: as §2
Rattus norvegicus [11] = assay: Percent decrease in serum cholesterol relative to OVX control at 1 mg/kg in rat; type: functional; in short: as §1
Rattus norvegicus [12] = assay: Percent decrease in serum cholesterol relative to OVX control at 0.1 mg/kg in rat was determined (in vivo); type: functional; in short: as §1
MCF7 = assay: Inhibition of MCF-7 cell proliferation stimulated by 10e-[…] M 17-beta-estradiol; Not active at the doses tested; type: functional, cell-based, Homo sapiens
Rattus norvegicus [13] = assay: Eosinophil peroxidase activity expressed as Vmax was determined in rat (in vivo) Eosinophil peroxidase activity expressed as Vmax was determined in rat (in vivo); type: functional; design: unit not given here
Rattus norvegicus [14] = assay: Percent protection of bone mineral density in the distal femur of OVX rat at a dose of 0.01 mg/kg/day; type: functional; in short: as §3

IC50 (MCF7) | SMILES | Decrease (Rattus norvegicus [1]) [%] | Decrease (Rattus norvegicus [2]) [%] | ED50 (Rattus norvegicus [3]) [mg/kg] | IC50 (Estrogen receptor) [nM] | minimal effective dose (Rattus norvegicus [4]) [mg/kg] | minimal effective dose (Rattus norvegicus [5]) [mg/kg] | Decrease (Rattus norvegicus [6]) [%] | Protection (Rattus norvegicus [7]) [%] | Protection (Rattus norvegicus [8]) [%] | Protection (Rattus norvegicus [9]) [%] | Increase (Rattus norvegicus [10]) [%] | Decrease (Rattus norvegicus [11]) [%] | Decrease (Rattus norvegicus [12]) [%] | Eosinophil peroxidase activity (Vmax) (Rattus norvegicus [13]) | Protection (Rattus norvegicus [14]) [%]
 | O=C(c1ccc(OCCN2CCCCC2)cc1)c1c(-c2cccc3ccccc23)sc2cc(O)ccc12 | 53.9 | 40.1 | 0.5 | 0.8 | > 10 | > 10 | 67.8 |  |  |  |  |  |  |  | 
 | Cc1sc2cc(O)ccc2c1C(=O)c1ccc(OCCN2CCCCC2)cc1 | 53.8 | 8.3 | 1.8 |  | > 10 | > 10 | 62.9 |  |  |  |  |  |  |  | 
 | COC(=O)c1ccc2c(C(=O)c3ccc(OCCN4CCCCC4)cc3)c(-c3ccc(O)cc3)sc2c1.Cl |  |  | 2.8 |  | > 10 | 0.1 | 61 | 17 | -10 | 43.9 | 37.5 | 42.8 | 13.8 |  | 
 | O=C(c1ccc(OCCN2CCCCC2)cc1)c1c(-c2ccsc2)sc2cc(O)ccc12 |  | 0.6 | > 10 | 10 | > 10 | 10 | 31.8 |  |  |  |  |  |  |  | 
Not Active | Cl.O=C(c1ccc(OCCN2CCCCC2)cc1)c1c(-c2ccc(Cl)cc2)sc2ccccc12 |  |  |  |  |  |  |  |  |  |  |  |  |  |  | 
 | COC(=O)c1ccc(-c2sc3cc(O)ccc3c2C(=O)c2ccc(OCCN3CCCCC3)cc2)cc1 |  |  | 3.8 |  | 10 | 1 | 56.1 |  |  |  | 37.2 | 42.1 | 23.8 | 13.2 | 
 | O=C(c1ccc(OCCN2CCCCC2)cc1)c1c(-c2ccc(O)c3ccccc23)sc2cc(O)ccc12 | 54.7 | 31.6 | 1.2 | 2 | 0.1 | 0.1 | 59.9 | 82.5 | 42.3 |  | 59.6 |  |  | 29.4 | 35.9
 | CSc1ccc(-c2sc3cc(O)ccc3c2C(=O)c2ccc(OCCN3CCCCC3)cc2)cc1 |  |  | 0.9 |  | 1 | 1 | 75.3 |  |  |  | 50.2 | 51.5 | 27.7 | 37.5 | 
 | O=C(c1ccc(OCCN2CCCCC2)cc1)c1c(-c2ccc(-c3ccccc3)cc2)sc2cc(O)ccc12 |  |  | 2.4 | 100 | 1 | 0.1 | 68.5 |  |  |  | 50.3 | 37 | 12.9 | 25.4 | 
 | O=C(c1ccc(OCCN2CCCCC2)cc1)c1c(-c2cccc(O)c2)sc2cc(O)ccc12 |  |  | 0.8 | 3.2 | > 10 | > 10 |  | 79.7 | -30.9 | 44.2 |  |  |  |  | 
 | O=C(c1ccc(OCCN2CCCCC2)cc1)c1c(-c2ccc(O)c(F)c2)sc2cc(O)ccc12 |  |  | 0.4 | 0.3 | > 10 | 0.1 | 55.3 | 68 | 34.1 | 69.8 | 34.3 | 59.2 | 45.9 |  | 34.5
 | O=C(c1ccc(OCCN2CCCCC2)cc1)c1c(C2CCCC2)sc2cc(O)ccc12 | 55.6 | 18.4 | 1.2 |  | > 10 | > 10 | 69.6 |  |  |  |  |  |  |  | 
